Source: PubChem
sPLA2-III inh: Blocks human group III sPLA2 activity; Q9NZ20; QFRET BODIPY PC-A2 liposome hydrolysis, fluorescence; inhibition, % at 12.2 µM; 370,000 compounds, 0.56% hits;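 active means inhibition above mean plus 3 SD of compounds lying within the high and low control bounds, cut at about 19% in these data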;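 further: 0% = median of test compound wells and 100% = no enzyme DMSO wells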
PLCg1 inh: inhibitors of human phospholipase C gamma1. 370,000 compounds, 0.84% hits. purified PLC-gamma1, fluorogenic substrate, fluorescence. inhibition, % at 12.2 µM; in the data active means inhibition above about 9.5%
PLC-beta3 inh: inhibitors of human phospholipase C beta3. inhibition, % at 12.2 µM. AID 720704. Purified PLC-beta3, fluorogenic substrate, fluorescence. 370,000 compounds, 0.18% hits. Q01970; in the data active means inhibition above about 11%;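 further: 0% = median of compound wells on plate and 100% = full blocker control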
Target sequence (Q01970 whole entry, looked up): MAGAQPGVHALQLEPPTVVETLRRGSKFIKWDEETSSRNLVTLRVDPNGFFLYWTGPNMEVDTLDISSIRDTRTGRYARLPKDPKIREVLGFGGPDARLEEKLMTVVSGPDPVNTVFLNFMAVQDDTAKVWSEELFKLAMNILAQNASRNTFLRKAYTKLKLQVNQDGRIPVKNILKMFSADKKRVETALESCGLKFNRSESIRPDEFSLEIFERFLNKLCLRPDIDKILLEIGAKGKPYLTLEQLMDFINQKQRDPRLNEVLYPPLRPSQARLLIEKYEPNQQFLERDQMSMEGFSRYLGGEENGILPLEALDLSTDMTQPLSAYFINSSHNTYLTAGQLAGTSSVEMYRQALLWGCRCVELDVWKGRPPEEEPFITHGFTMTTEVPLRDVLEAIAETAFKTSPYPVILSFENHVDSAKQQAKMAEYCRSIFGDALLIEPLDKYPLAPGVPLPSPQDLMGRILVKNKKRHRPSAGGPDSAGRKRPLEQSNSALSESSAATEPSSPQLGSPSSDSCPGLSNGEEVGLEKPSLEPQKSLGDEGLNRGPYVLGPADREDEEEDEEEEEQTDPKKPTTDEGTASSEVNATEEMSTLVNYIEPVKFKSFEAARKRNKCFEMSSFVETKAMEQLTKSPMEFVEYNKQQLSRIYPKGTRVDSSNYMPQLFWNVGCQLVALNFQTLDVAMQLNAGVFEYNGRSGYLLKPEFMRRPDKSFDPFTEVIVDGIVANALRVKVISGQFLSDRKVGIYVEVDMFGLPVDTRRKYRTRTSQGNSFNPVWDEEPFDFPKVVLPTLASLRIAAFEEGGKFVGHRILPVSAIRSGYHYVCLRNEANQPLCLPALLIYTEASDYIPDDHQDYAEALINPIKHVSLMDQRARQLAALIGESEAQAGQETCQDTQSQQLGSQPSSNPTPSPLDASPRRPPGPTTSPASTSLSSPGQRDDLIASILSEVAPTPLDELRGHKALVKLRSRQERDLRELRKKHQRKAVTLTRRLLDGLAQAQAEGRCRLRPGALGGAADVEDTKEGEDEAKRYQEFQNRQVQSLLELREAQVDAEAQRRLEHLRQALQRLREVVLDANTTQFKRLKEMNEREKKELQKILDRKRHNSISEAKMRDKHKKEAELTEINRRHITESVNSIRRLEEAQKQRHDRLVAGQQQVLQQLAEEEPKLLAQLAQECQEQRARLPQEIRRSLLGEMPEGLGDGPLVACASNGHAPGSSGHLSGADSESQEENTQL
procasp3 activ: activators of human procaspase-3; AID 463141; 330,000 compounds, 0.11% hits; P42574; activation, % at 8.5 µM; recombinant procaspase-3 D3A, Ac-DEVD-pNA absorbance 405 nm;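 active means activation above the mean of all tested compounds plus 3 SD, cut at about 21% in these data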;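 further: 0% = DMSO alone and 100% = DMSO wells spiked with extra 5 µM PC-3 D3A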
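Assay system: Autoprocessing-dead procaspase-3 D3A mutant enzyme; also added: Ac-DEVD-pNA; doses: one concentration, 8.5 µM nominal, 0.8% DMSO; times: 1 h compound preincubation, 2 h substrate hydrolysis at 25 °C; technique: 405 nm absorbance of p-nitroaniline, reads at 0 and 120 min; measure: % activation between DMSO and enzyme-spiked controls; repeats: single replicate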
procasp7 counter: counter-screen: procaspase-7 (human) activation. P55210. recombinant procaspase-7, Ac-DEVD-pNA absorbance 405 nm; D23A/D198A/D206A triple mutant, cannot self-cleave; scale: DMSO 0, 5 µM enzyme 100. activation, % at 8.5 µM. 330,000 compounds, 0.093% hits;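 active means percent activation above the screen-wide mean plus 3 SD, cut at about 25% in these data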
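Assay system: Uncleavable procaspase-7 mutant enzyme / Input: 2 µM procaspase-7 mutant as dispensed / Dosing: single nominal 8.5 µM compound dose, 0.8% DMSO final / Timing: 1 h enzyme–compound preincubation and 2 h substrate reaction, both 25 °C / Detection: p-Nitroaniline absorbance at 405 nm, read at 0 and 120 min / Replication: singlicate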
sPLA2 confirm: human GIII-sPLA2 inhibition, confirmation. shares compounds with sPLA2-III inh. recombinant hGIII-sPLA2, BODIPY PC-A2 QFRET fluorescence. inhibition, % at 12.2 µM. 2,000 compounds, 34% hits. AID 743280;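 active means mean inhibition across triplicates above the hit cutoff set in the earlier primary screen, cut at about 19% in these data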;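 further: 0% = enzyme with DMSO and 100% = DMSO wells lacking enzyme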
BODIPY interf: optically interferes with 535nm fluorescence in sPLA2 counter-screen. shares compounds with sPLA2-III inh. BODIPY FL product fluorescence interference, QFRET. inhibition, % at 12.2 µM. 2,000 compounds, 8.5% hits;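 active means average inhibition above the solvent-only control mean plus 3 SD, cut at about 6% in these data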;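 further: 0% = DMSO with substrate plus product and 100% = DMSO with substrate alone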
BODIPY interf DR: interferes with 535nm fluorescence in dose response counter-screen; 240 tested, under 10 active; BODIPY FL product fluorescence interference, cell-free; AID 743455; IC50, µM; shares compounds with sPLA2-III inh;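 active means IC50 at or below 10 µM; inactive means IC50 above 10 µM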
* = called active by the depositor; · = no result shown. The list is not random: actives were taken first. Their share in the collection is about 1.6%.

SMILES	sPLA2-III inh	PLCg1 inh	PLC-beta3 inh	procasp3 activ	procasp7 counter	sPLA2 confirm	BODIPY interf	others
Cc1ccc2c(CN3CCCCC3CCO)cc(=O)oc2c1 (stereo unspecified)	8.6	-9.1	-9.9	8.0	11.8	·	·
CCc1ccccc1NC(=S)NC1CC2CCC(C1)N2Cc1ccco1 (stereo unspecified)	21.0*	4.5	-1.9	3.3	0.7	13.6	-7.8
COc1cc(C2Nc3ccccc3NC3=C2C(=O)CC(C)(C)C3)cc(OC)c1OC(C)=O (stereo unspecified)	2.9	-2.4	-5.6	5.9	6.9	·	·
COC(=O)c1sccc1NC(=S)Nc1cc(C)cc(C)c1	23.1*	-1.6	-1.4	-5.8	-1.6	14.6	-4.0
CCNc1nc(NCC)nc(OCCOC(=O)Nc2ccccc2)n1	19.4*	-1.7	-0.2	-1.7	7.3	-5.2	-5.9
O=C(NNC(=S)Nc1ccc(Cl)c(Cl)c1)c1ccccn1	32.3*	-42.9	-51.2	-3.2	-11.4	41.8*	6.5*
CCOC(=O)CC[C@@]1(C(=O)OCC)C[C@@H](CC(=O)NCc2cccs2)C(=O)N2CCCC=C21	5.3	-1.1	-0.3	·	·	·	·
O=C(CNC1CCCC1)Nc1cc(Cl)ccc1[N+](=O)[O-]	21.1*	3.0	-5.5	9.6	1.8	14.3	-4.8
COC(=O)c1cc(CSC(=N)N)ccc1OCCC(C)C	21.3*	2.6	-2.0	-4.6	3.5	29.2*	-13.1
O=C1C=C(OCCF)CC(c2ccccc2C(F)(F)F)O1 (stereo unspecified)	-1.0	1.9	2.5	·	·	·	·
COCCC(=O)N1CCCC(CNS(=O)(=O)c2ccc(OC)cc2)C1 (stereo unspecified)	1.7	-1.6	3.1	2.8	-4.2	·	·
CN1CCN(C(=O)CN(CCc2ccccc2)S(C)(=O)=O)CC1	5.5	0.4	0.9	2.0	-1.9	·	·
CC1(C(=O)NCCC#N)CCN1C(=O)C1(c2ccccc2)CC1 (stereo unspecified)	6.6	4.6	3.9	·	·	·	·
CCNC(=O)CSc1nc2ccccc2c(=O)n1-c1cccc(OC)c1	7.4	-0.7	5.0	6.8	5.1	·	·
CO/N=C1\CCn2c1c(C)c1ccccc12	19.8*	-0.8	-9.3	-2.8	6.9	13.8	-6.5
COc1ccccc1C(=O)Nc1nnc(-c2ccccc2)s1	-12.9	-7.6	-22.2	-4.6	-2.0	·	·
COc1cc(C(=O)NCC2CCCO2)ccc1OCc1ccccc1Cl (stereo unspecified)	-5.6	0.5	-7.8	-8.0	9.1	·	·
C/C(=N\NC(=S)NCCc1ccccc1)c1ccc(O)cc1O	33.4*	-29.3	-56.4	-6.3	-15.8	40.4*	3.0	BODIPY interf DR=>122
COc1ccc2cc(C3(C)NC(=O)N(CC(=O)Nc4c(C)n(C)n(-c5ccccc5)c4=O)C3=O)ccc2c1 (stereo unspecified)	21.0*	8.2	-6.8	-7.8	-0.4	-0.8	-21.7
COc1ccc(CN(C)C(=O)CCC(=O)N2CCN(S(=O)(=O)c3ccc(Cl)cc3)CC2)c(OC)c1	-14.7	1.1	1.2	·	·	·	·
COc1ccccc1CNS(=O)(=O)c1cc(-c2cc(C)no2)ccc1C(C)C	-17.2	3.0	-10.7	-7.7	5.0	·	·
N#Cc1ccc(C(S(=O)(=O)Cc2ccccc2)S(=O)(=O)Cc2ccccc2)cc1	-12.3	0.7	-5.7	·	·	·	·
CCOc1ccc(NC(=S)NC(=O)c2c(Cl)cnn2CC)c([N+](=O)[O-])c1	22.3*	2.8	-0.7	3.6	-11.4	20.4*	-1.5
Cc1ccc(NC(=O)CNc2ccc(N3CCOCC3)cc2)cc1S(=O)(=O)N(C)C	-6.8	-0.7	-3.4	7.8	8.6	·	·
Cc1ccc(NC(=S)NNC(=O)c2nn(C)cc2Cl)cc1	33.5*	3.0	0.5	-12.5	-6.4	44.0*	1.9	BODIPY interf DR=>122
SMILES	sPLA2-III inh	PLCg1 inh	PLC-beta3 inh	procasp3 activ	procasp7 counter	sPLA2 confirm	BODIPY interf	others
Cc1c(C)n(CCC#N)c2ccccc12	20.6*	-0.7	-2.8	-1.6	6.3	9.2	-1.8
O=C(CSc1nnc(-c2ccccn2)n1Cc1ccccc1)N1CCOCC1	1.3	2.8	4.1	-1.2	7.0	·	·
COc1ccc(NC(=O)CSc2nnc(-c3ccccn3)n2Cc2ccco2)cc1OC	-1.2	-1.4	2.3	6.0	6.8	·	·
CCOc1ccccc1OCC(=O)NCCc1ccc(S(N)(=O)=O)cc1	2.4	7.9	-2.6	1.9	2.4	·	·
COC(=O)C1=C(C)N(CCc2cc(OC)c(OC)c(OC)c2)C(=O)N[C@H]1c1ccccc1	4.6	-3.5	-3.9	-3.8	-2.2	·	·
CN1CCN(c2ncnc3c2ncn3[C@H]2CN(Cc3ccncc3)C[C@@H](CO)O2)CC1	9.8	-3.8	0.6	·	·	·	·
CN1OC[C@@H]2CN(Cc3cc(Cl)cc(Cl)c3)[C@H](c3cccc(Br)c3)C[C@@H]21	3.4	0.6	-0.1	·	·	·	·
S=C(Nc1ccccc1Cl)N1CCN(c2ccccn2)CC1	15.2	1.4	-6.8	-8.6	1.4	·	·
OCCNC(=S)NCCc1ccccc1	19.5*	1.0	-1.5	-0.1	-0.5	4.4	-1.3
CCOC(=O)c1sc(NC(=S)NC(=O)c2ccco2)nc1C	27.1*	-0.1	-8.5	-14.4	-0.9	14.6	1.7
CC(C)CCNC(=O)c1ccc(Cn2c(=S)[nH]c3ccccc3c2=O)cc1	21.4*	-0.3	-5.3	-4.1	3.3	19.8*	-11.2
CC(C)C(=O)NCc1cc(-c2ccccc2)no1	12.6	8.6	2.4	7.5	9.3	·	·
COc1ccc2c(c1)C1C=CCC1C(c1cc3c(cc1Br)OCO3)N2 (stereo unspecified)	20.4*	2.7	-6.7	-10.9	-4.6	33.9*	8.9*
CCN(C(=O)COC(=O)/C=C/c1c(C)nn(-c2ccccc2)c1C)c1c(N)n(Cc2ccccc2)c(=O)[nH]c1=O	2.3	1.9	-4.0	·	·	·	·
CC(C)CCNC(=S)Nc1ccc2nc3n(c(=O)c2c1)CCCCC3	19.9*	-1.8	-0.8	-9.8	-6.2	12.6	-12.5
CSc1ccc(S(=O)(=O)NCC(=O)OCC(=O)NCc2cccs2)cc1[N+](=O)[O-]	-0.6	4.9	-4.7	3.2	0.6	·	·
COc1cccc(C(NC(C)=O)c2ccc3cccnc3c2O)c1 (stereo unspecified)	1.4	-10.8	-17.8	3.5	-1.7	·	·
Cc1ccc(CSc2nnc(-c3cccs3)n2C)cc1	-13.2	0.8	2.5	1.9	4.7	·	·
Cc1ccc(NC(=S)NNC(=O)c2cnccn2)cc1	30.4*	-0.8	0.7	·	·	27.4*	0.4
O=C(Cc1cccs1)NNC(=S)NCc1ccc(Cl)cc1	19.3*	0.8	-0.3	1.4	-3.0	45.3*	0.2	BODIPY interf DR=>122
COC(=O)c1cc(C(c2ccccc2O)C2CCC(C)(C)O2)n2ccccc12 (stereo unspecified)	2.4	-30.9	-49.0	·	·	·	·
Cc1ccc(CNC2CCC23CCC(c2ccccc2)CC3)o1 (stereo unspecified)	2.6	2.4	1.1	·	·	·	·
CCOC(=O)NC(=O)C(=CNc1ccccc1OC)C(=O)NC(=O)OCC	20.9*	3.1	-0.7	-4.3	-2.4	8.4	-1.3
